Experimental data reported in ChEMBL document CHEMBL3232811, “Mineralocorticoid receptor antagonists: identification of heterocyclic amide replacements in the oxazolidinedione series” (Bioorg Med Chem Lett, 2014).

Columns and labels:
Assay type in all cases: ADME, organism-based
Details in all cases: in vivo
[1] = Volume of distribution in rat at 1 mg/kg, iv and 2 mg/kg, po
In short: (§1)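 Rat PK: compound formulated at 1 mg/mL in PEG 200:water (70:30). Dosed iv at 1 mg/kg (n = 2) and orally at 2 mg/kg (n = 3). Blood concentrations measured by LC/MS/MS after protein precipitation with acetonitrile.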

Rattus norvegicus = experiment: Dose normalized AUC in rat at 1 mg/kg, iv; design: dose 1 mg/kg, route intravenous; in short: as §1
[2] = Oral bioavailability in rat at 2 mg/kg; in short: as §1

Compound	Vd [1]	AUC/dose (Rattus norvegicus)	bioavailability [2]
COc1cc(OC)cc(-c2nnc([C@@]3(Cc4ccccc4)OC(=O)N([C@H](C)c4ccccc4)C3=O)o2)c1	1.2 L/kg	3.7 µM·kg·h/mg	44%
C[C@H](c1ccccc1)N1C(=O)O[C@](Cc2ccccc2)(c2nnc(C3(c4ccccc4)CC3)o2)C1=O	1 L/kg	4.4 µM·kg·h/mg	89%
